Screening results (PubChem)
This is a sample that favours compounds with a hit; in the whole collection about 3.8% have one here.
KCNQ1 act – human KCNQ1 channel potentiation or activation. P51787. CHO-K1 KCNQ1, thallium flux FluxOR fluorescence; active compounds read high. B-score at 10 µM. 310,000 tested, 0.35% active. AID 2648;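 active means fluorescence ratio B-score, a plate-corrected score, at least three library SD, with initial intensity B-score within 5 SD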
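Medium – assay buffer, equal DMSO in all wells · Material – CHO-K1 cell line with stable KCNQ1 potassium channel expression · Signal – kinetic FluxOR thallium fluorescence, 10-s 1-Hz baseline, 110-s post-stimulus read · Compound – single concentration per compound, DMSO matched to controls · Schedule – 37 °C overnight plating, 90-min dark dye load, 20-min compound pretreatment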
KCNK3 block – human KCNK3 channel inhibition, primary screen; O14649; CHO-KCNK3 thallium flux, FluxOR fluorescence; active compounds read low; 340,000 tested, 0.84% active; B-score at 10 µM;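 active means B-score under library mean minus 4 SD, starting fluorescence ratio at most library mean plus 5 SD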;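 further: more negative B-score means stronger inhibition of thallium flux through KCNK3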
Kir21 block – inhibitors of mouse Kir2.1 inward-rectifier potassium channel; HEK293-Kir2.1, FluxOR thallium flux fluorescence; active compounds read low; B-score at 10 µM; 310,000 tested, 0.85% active;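 active means fluorescence ratio B-score at or below minus 3 SD of library scores, with starting-brightness B-score within 2 SD, cut at about -4.2 in these data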;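 further: channel flux triggered by added potassium and thallium sulfate stimulus; B-score of peak minus minimum fluorescence over baseline after thallium stimulus; more negative B-score means stronger Kir2.1 block with less thallium influx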
Target sequence (P35561 whole entry, looked up): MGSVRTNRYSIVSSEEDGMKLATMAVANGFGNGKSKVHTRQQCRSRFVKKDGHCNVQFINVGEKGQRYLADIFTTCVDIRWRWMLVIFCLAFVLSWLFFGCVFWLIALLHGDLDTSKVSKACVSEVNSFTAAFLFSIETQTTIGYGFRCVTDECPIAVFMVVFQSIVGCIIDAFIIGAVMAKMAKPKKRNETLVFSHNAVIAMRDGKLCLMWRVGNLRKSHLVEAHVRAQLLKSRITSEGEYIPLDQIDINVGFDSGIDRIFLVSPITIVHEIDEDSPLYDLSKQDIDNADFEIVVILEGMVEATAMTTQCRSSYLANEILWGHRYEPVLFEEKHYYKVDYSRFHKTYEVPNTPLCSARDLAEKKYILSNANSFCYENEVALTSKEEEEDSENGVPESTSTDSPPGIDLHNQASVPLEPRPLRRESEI
hERG protect – compounds protecting human hERG from proarrhythmic drug block | Q12809 | CHO-hERG, FluxOR thallium flux, dofetilide IC70 present | activation (rescue from dofetilide block), less the hit threshold, % at 10 µM | 310,000 tested, 0.51% active | AID 1511;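 active means activation above the mean of controls blocked by dofetilide plus 5 SD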;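 further: thallium influx through hERG after potassium depolarization seen as dye fluorescence rise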
KCNQ1 block – inhibitors of human KCNQ1 potassium channel. P51787. CHO-K1 KCNQ1, FluxOR thallium flux fluorescence; active compounds read high. AID 2642. B-score at 10 µM. 310,000 tested, 1.3% active;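 active means compounds whose thallium flux B-score, printed positive for inhibition, exceeds three library SD while starting fluorescence stays within three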;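 further: channel opened by potassium depolarization with thallium stimulus after 20 min compound exposure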
KCNK9 block – blocks the human KCNK9 two-pore domain potassium channel | HEK293 KCNK9, FluxOR thallium flux fluorescence; active compounds read low | B-score at 10 µM | 310,000 tested, 1.2% active | AID 488922;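 active means ratio B-score over 3 SD below the library mean, with starting fluorescence within 5 SD of its mean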;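 further: negative B-score means less thallium flux so channel inhibition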
* = called active by the depositor; i = inactive; x = not tested or not shown.

SMILES	KCNQ1 act	KCNK3 block	Kir21 block	hERG protect	KCNQ1 block	KCNK9 block
Cc1ccc(C23CC4CC(CC(CN)(C4)C2)C3)cc1	i	i	-5.9*	-9	i	i
Fc1cccc(/C=N/Nc2ccccn2)c1	i	i	-1.5	-11	i	i
CCOC(=O)c1cc(CC)sc1NC(=O)CN1CCN(C(=O)c2ccco2)CC1	23*	i	1.2	-32	i	i
Cc1c(CCOC(=O)CC23CC4CC(CC(C4)C2)C3)sc[n+]1Cc1ccccc1	i	i	-1.8	-17	7*	i
Cc1nnc(C)n1/N=C/c1cc(Br)cc(Br)c1O	15*	i	-2.6	12*	i	i
COc1cccc(NC(=S)NC(=O)c2cccnc2)c1	i	i	-0.46	-2	i	i
Cc1oc(-c2ccccc2F)nc1CS(=O)CC(=O)NC1CCCCC1 (configuration not stated)	i	i	0.63	-1	i	i
O=C1CCSc2ccc(Cl)cc2N1Cc1ccc(Cl)cc1	i	i	-2.2	-11	i	-7.6*
O=C(c1ccc(F)cc1)C1CCN(C(=O)Nc2ccccc2Cl)CC1	i	i	-0.57	-3	i	i
Cc1ccc(-n2nc3c(c2NC(=O)C2CCCC2)CS(=O)(=O)C3)cc1	i	i	-0.61	-7	i	i
O=C(Nc1ccc(Br)cc1Cl)Nn1cnnc1	i	i	-1.3	6.2*	i	i
O=C(COc1ccc(S(=O)(=O)N2CCCC2)cc1)N1CCCC1	i	i	0.75	-6	i	i
COc1ccc(CNS(=O)(=O)c2ccc(F)c(C(=O)Nc3ccc(OC)cc3)c2)cc1	i	i	-0.02	4.8*	i	i
O=C(OCc1ccccc1C(F)(F)F)c1cc([N+](=O)[O-])ccc1N1CCOCC1	i	i	-0.73	-6	i	i
Cc1onc(-c2c(Cl)cccc2Cl)c1C(=O)ONC(=O)c1ccccc1	i	i	-5.2*	-8	i	i
CCOC(=O)C1=C(C)N=c2s/c(=C/c3ccc(OCC(=O)O)cc3)c(=O)n2C1c1ccc(F)cc1 (configuration not stated)	i	i	0.87	-5	i	i
O=C(/C=C/c1cccc([N+](=O)[O-])c1)NCCSCc1ccc(Cl)cc1Cl	i	i	-0.58	-13	i	-14*
CCOC(=O)COn1c(-c2cccc(Cl)c2)nc2ccc([N+](=O)[O-])cc21	i	i	-0.09	-12	6*	i
COc1cc([N+](=O)[O-])cc(/C=C2/SC(=S)N(Cc3ccccc3)C2=O)c1O	i	i	-1.6	-10	9*	i
O=C(/C=C/c1cccc(F)c1)OCC(=O)N1CCCC1	x	i	x	x	x	x
COc1cc(/C=N/NC(=O)Cn2ccc(C(F)(F)F)n2)cc(OC)c1OC	i	i	-0.35	-4	i	i
CCOC(=O)Cn1c(=O)oc2cc(S(=O)(=O)Nc3ccc(N(CC)CC)cc3C)ccc21	i	i	0.14	-10	i	i
C=CCNCCOc1ccc(C(C)(C)c2ccccc2)cc1	i	i	-12*	-8	i	i
c1ccc(CNCCC(Cc2ccccc2)c2ccco2)cc1 (configuration not stated)	i	i	-12*	-14	i	i
COc1ccc(O[C@@H]2O[C@H](COC(C)=O)[C@@H](OC(C)=O)[C@H](OC(C)=O)[C@H]2NC(C)=O)cc1	i	i	-0.01	-2	i	i
SMILES	KCNQ1 act	KCNK3 block	Kir21 block	hERG protect	KCNQ1 block	KCNK9 block
O=C(COc1ccccc1[N+](=O)[O-])Nc1ccccc1N1CCCC1	i	i	-0.8	-10	i	i
N#C/C(=N\Nc1cccc([N+](=O)[O-])c1)C(=O)c1ccc(Br)cc1	i	i	-2.3	-24	8*	i
CCC(=O)Nc1ccc(N2CCCCC2)c(C(=O)Nc2ccc(OC)cc2)c1	i	i	1.4	-11	i	i
COc1cccc2sc(Nc3nnc(-c4ccc(F)cc4)o3)nc12	94*	i	1.2	46*	i	i
Cc1ccc(C)c(N(C)S(=O)(=O)c2ccc3c(c2)oc(=O)n3C)c1	i	i	0.16	-8	i	i
Cc1cc(Sc2ncnc(N)c2[N+](=O)[O-])ncn1	i	i	-1.2	-24	6*	i
C=CCN(CC=C)C(=S)NC(=O)/C=C/c1ccc(OC)cc1	i	i	1.6	12*	i	i
CCN(CC)CCCCN1c2ccccc2Sc2ccccc21	i	i	-5.8*	-14	i	i
O=C(N/N=C/c1sc(N2CCOCC2)nc1-c1ccccc1)c1cccc(S(=O)(=O)N2CCCC2)c1	i	i	-0.5	-9	6*	i
Cc1cc([N+](=O)[O-])ccc1NC(=S)NC(=O)C(c1ccccc1)c1ccccc1	i	i	1.7	-8	7*	i
CCN(CCO)Cc1csc2cc(C)ccc12	i	i	0.83	-6	i	i
C=CCOc1ccc(C2OC34CCCCC3C(C#N)(C#N)C2(C#N)C(=N)O4)cc1 (configuration not stated)	i	i	0.05	5.6*	i	i
CC(Oc1cccc(F)c1)c1ccnc2nc(/N=C/N(C)C)nn12 (configuration not stated)	i	i	0.04	-2	i	i
CCOCC(=O)Nc1ccccc1C(=O)OCC	i	i	0.41	1	i	i
COc1ccc(Cl)cc1NC(=O)C(C)N(C)Cc1ccc(C(F)(F)F)cc1 (configuration not stated)	i	i	0.76	-17	i	-7.4*
COc1ccc(Cc2nn3c(-c4ccccc4Br)nnc3s2)cc1	i	i	1.5	-4	i	i
Cc1cccn2c(=O)c3cc(C#N)c(=NC(=O)c4ccco4)n(Cc4ccco4)c3nc12	i	i	-0.3	-4	i	i
CCCN(CCC)C(=O)CC(c1ccccc1)c1ccco1 (configuration not stated)	i	i	-3.2	-7	i	i
COC(=O)C1C(c2ccc(OC)cc2)C(C(=O)OC)S(=O)(=O)C(CCN2CCCCC2)S1(=O)=O (configuration not stated)	i	i	0.75	-1	i	i
Cc1ccn2c(/C=N/OCc3ccc(F)cc3)c(-c3ccc(Cl)cc3)nc2c1	i	i	-3.9	-15	i	-7.4*
CCCn1c(/C=N/Nc2nc3ccccc3[nH]2)nc2ccccc21	x	i	x	x	x	x
